Data on ten compounds can be found in ChEMBL document CHEMBL2093137, “WHO-TDR NTD Screening”.

Series [1] deals with Schistosoma mansoni. Nature of the series: WHO-TDR: Schistosomiasis. It is filed as functional. Details: concentration or dose not given beside the values. Put shortly:
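A diverse library of 10,000 compounds from Life Chemicals, filtered for drug-likeness and reactive groups, was screened against whole larval and/or adult Schistosoma mansoni worms of the Puerto Rican strain. Previously published standard procedures were followed, with a reference drug as positive control. Activity is given as percent inhibition and as IC50.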

Series [2] has as its system Onchocerca ochengi. Description: (§1) WHO-TDR: Onchocerciasis. It is filed as functional. More on the design: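 at 12.5 µM on microfilariae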. Put shortly:
(§2)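 A diverse library of 10,000 compounds from Life Chemicals, filtered for drug-likeness and reactive groups, was screened against whole microfilariae of Onchocerca ochengi or Onchocerca lienalis. These animal pathogens served as stand-ins for the human parasite. Activity is given as percent inhibition and as IC50.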

Series [3] concerns Onchocerca ochengi. Described as §1. It is filed as functional. Details: concentration or dose not given beside the values. The method, boiled down: as §2
The source holds these as a separate data set.

The test system of series [4] is Trypanosoma cruzi. Nature of the series: WHO-TDR: Chagas disease. It is filed as functional, organism-based, Homo sapiens. To be noted: MRC5. The method, boiled down: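 Intracellular amastigotes of the Trypanosoma cruzi Tulahuen CL2 beta-galactosidase strain, grown in MRC-5SV2 human lung fibroblast host cells, were tested in a whole-organism screen. The compounds came from a 10,000-member diverse Life Chemicals library that had been filtered for drug-likeness and reactive groups. Previously published standard procedures were followed, with a reference drug as positive control, and potency is reported as IC50.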

For series [5], the system named is Leishmania infantum. Nature of the series: WHO-TDR: Leishmaniasis. It is filed as functional, organism-based, Mus musculus. As to conditions: Macrophage. The method, boiled down:
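Antiparasitic potency, reported as IC50, was measured against intracellular Leishmania infantum amastigotes. The parasite strain was MHOM/MA(BE)/67, and murine peritoneal macrophages served as host cells for the screen of a 10,000-compound diverse library from Life Chemicals.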

Series [6] relates to Plasmodium falciparum K1. Description: WHO-TDR: Malaria. To be noted: Erythrocyte. It is filed as functional, organism-based, Homo sapiens. The method, boiled down:
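Antiplasmodial potency, expressed as IC50, was measured in a whole-organism assay on intra-erythrocytic Plasmodium falciparum K1 in human red blood cells. The screened library held 10,000 diverse compounds from Life Chemicals.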

Series [7] is described as follows: WHO-TDR: Cytotoxicity. It is filed as toxicity, cell-based. To be noted: human, MRC5 cells.
Series [8] concerns Trypanosoma brucei brucei. Description: WHO-TDR: Human African Trypanosomiasis (HAT). It is filed as functional, organism-based. To be noted: Squib-427. The method, boiled down: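 Antiparasitic potency is reported as IC50. The screen covered 10,000 compounds from a diverse Life Chemicals library, filtered for drug-likeness and reactive groups, tested on whole bloodstream-form Trypanosoma brucei of the Squib 427 strain.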

Values after ≈ are worked out from the molar mass of the structure shown. Bounds are passed on as bounds.

For the compound `CN1CCCc2cc(C(CNC(=O)c3cccs3)N3CCCCC3)ccc21` (stereo not given), the “% Inhibition” value is reported as 0% in series [1], 100% in series [2] and 0% in series [3]. The IC50 in series [4] was 10.4 µg/mL (≈ 27.2 µM); in series [5], more than 11.5 µg/mL; in series [6] it was more than 11.5 µg/mL; in series [7] it was more than 11.5 µg/mL; in series [8], 3.68 µg/mL (≈ 9.6 µM).
For the compound `CC1CCN(C(C)CNC(=O)Nc2ccc(F)cc2)CC1` (stereo not given), the “% Inhibition” value in series [1], in series [2] and in series [3] was 0% in each case. The IC50 in series [4] was more than 8.8 µg/mL; in series [5] it was more than 8.8 µg/mL; in series [6], 3.19 µg/mL (≈ 10.9 µM); in series [7] it was more than 8.8 µg/mL; in series [8], 0.303 µg/mL (≈ 1.03 µM).
With `O=S(=O)(Nc1cccc(-c2nc3ccccc3s2)c1)c1ccc(Cl)s1`, the “% Inhibition” value stood at 0% in series [1], 100% in series [2] and 0% in series [3]. For the same compound, the IC50 in series [4] is 4.01 µg/mL (≈ 9.85 µM); in series [5] it was more than 12.2 µg/mL; in series [6], more than 12.2 µg/mL; in series [7] it was more than 12.2 µg/mL; in series [8], more than 12.2 µg/mL.
As to `NC(=O)c1cc(-c2ccccc2)sc1NC(=O)c1cc2ccccc2o1`, the “% Inhibition” value in series [1] stood at 0%; in series [2], 100%; in series [3], 0%. Moreover, the IC50 in series [4], in series [5], in series [6], in series [7] and in series [8] was more than 10.9 µg/mL each time.
In the case of `O=C(NCCn1nc(-c2ccco2)ccc1=O)C1c2ccccc2Oc2ccccc21`, the “% Inhibition” value in series [1], in series [2] and in series [3] was 0% throughout. Also, the IC50 in series [4] is more than 12.4 µg/mL; in series [5], 1.84 µg/mL (≈ 4.46 µM); in series [6], more than 12.4 µg/mL; in series [7], more than 12.4 µg/mL; in series [8], more than 12.4 µg/mL.
With `Cc1cc(F)ccc1S(=O)(=O)Nc1ccc2c(c1)CN(C(=O)c1ccco1)CC2`, the “% Inhibition” value in series [1] is 0%; in series [2], 100%; in series [3], 0%. The IC50 in series [4] was 3.44 µg/mL (≈ 8.3 µM); in series [5], more than 12.4 µg/mL; in series [6], 6.28 µg/mL (≈ 15.2 µM); in series [7] it was 7.31 µg/mL (≈ 17.6 µM); in series [8], 4.03 µg/mL (≈ 9.71 µM).
For the compound `O=S(=O)(Nc1nc2c(Cl)cccc2s1)c1ccc(Cl)s1`, the “% Inhibition” value stood at 0% in series [1], 100% in series [2] and 0% in series [3]. In addition, the half-inhibitory concentration (IC50) in series [4] was 10.4 µg/mL (≈ 28.5 µM); in series [5], more than 11 µg/mL; in series [6], more than 11 µg/mL; in series [7] it was more than 11 µg/mL; in series [8] it was more than 11 µg/mL.
Turning to `CC(C)CCN1C(=O)CCc2cc(NC(=O)c3cccc(Br)c3)ccc21`, the “% Inhibition” value is reported as 0% in series [1], 100% in series [2] and 0% in series [3]. Further, the IC50 in series [4] is 3.35 µg/mL (≈ 8.08 µM); in series [5], more than 12.5 µg/mL; in series [6] it was more than 12.5 µg/mL; in series [7] it was more than 12.5 µg/mL; in series [8], 3.5 µg/mL (≈ 8.42 µM).
For `COc1ccc2oc(-c3csc(NC(=O)c4cccc(OC)c4OC)n3)cc2c1`, the “% Inhibition” value in series [1], in series [2] and in series [3] was 0% each time. Further, the IC50 is more than 12.3 µg/mL in series [4]; 0.638 µg/mL (≈ 1.55 µM) in series [5]; more than 12.3 µg/mL in series [6]; more than 12.3 µg/mL in series [7]; more than 12.3 µg/mL in series [8].
Consider `CSc1nc(NC(C)C)c2cnn(CCNC(=O)COc3ccc(Cl)cc3)c2n1`, for which the “% Inhibition” value in series [1] was 0%; in series [2], 100%; in series [3] it was 0%. Also, the half-inhibitory concentration (IC50) was 4.18 µg/mL (≈ 9.62 µM) in series [4]; more than 13 µg/mL in series [5]; more than 13 µg/mL in series [6]; more than 13 µg/mL in series [7]; 4.13 µg/mL (≈ 9.49 µM) in series [8].
